By pKi is commonly meant the negative decadic logarithm of the Ki, by convention in mol/L.

The results in this text go back to ChEMBL document CHEMBL1131222, “Novel thieno[2,3-d][1,3]oxazin-4-ones as inhibitors of human leukocyte elastase” (J Med Chem, 1998).

The nature of data set [1]: Alkaline hydrolysis rate (k-OH). The data set is classed as ADME. The procedure, abridged: (§1)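 Thienooxazinone loss followed spectrophotometrically at a fixed wavelength (330–355 nm) in 50 mM CAPS, pH 10.5 or 11.5, 25 °C. Final inhibitor concentration 10–25 μM, 5% final DMSO. Curves analysed as first-order reactions. For some compounds at pH 10.5, reverse-phase HPLC aliquots were taken every 3 h over 24 h, with peak areas at 240 nm fitted to a first-order equation.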

Data set [2] concerns the target T1, Neutrophil elastase (Homo sapiens, UniProt P08246).
T1 sequence (P08246 whole entry): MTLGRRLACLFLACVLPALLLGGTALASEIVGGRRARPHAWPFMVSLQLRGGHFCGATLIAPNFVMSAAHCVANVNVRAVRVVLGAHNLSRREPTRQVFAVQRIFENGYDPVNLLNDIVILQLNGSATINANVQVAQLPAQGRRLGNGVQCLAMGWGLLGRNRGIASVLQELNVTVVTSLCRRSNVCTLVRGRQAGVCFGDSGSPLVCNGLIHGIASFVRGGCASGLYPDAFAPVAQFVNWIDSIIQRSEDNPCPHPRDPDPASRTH
The experiment in a line: Negative logarithm of steady state constant Ki for enzyme-inhibitor complex Human Leukocyte Elastase inhibition. The procedure, abridged: (§2)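 Progress-curve assay at 25 °C with HLE purified from human leukocytes, in 50 mM sodium phosphate, 500 mM NaCl, pH 7.8. Substrate was MeOSuc-Ala-Ala-Pro-Val-pNA (200 μM final, 405 nm, 30–75 min) or, for a few inhibitors, Suc-Ala-Ala-Pro-Val-AMC (125 μM final, ex 340/em 460 nm, 4–5 min). […] Curves were fitted by slow-binding kinetics (k_obs = k_on'[I] + k_off).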

In data set [3] the target is T1, Neutrophil elastase. The experiment in a line: Steady state inhibition constant for Human Leukocyte Elastase inhibition. The procedure, abridged: as §2
Data set [4] in a line: Alkaline hydrolysis rate (logk-OH). The data set is classed as ADME. As to conditions: 50 mM CAPS, pH 10.5 or 11.5, 25 °C. In a few lines:
as §1

Data set [5] has as its target T2, Neutrophil elastase (Homo sapiens) (UniProt P08246).
T2 sequence (whole entry): T1 sequence (P08246 whole entry)
The experiment in a line: Second order rate constant for enzyme-inhibitor complex Human Leukocyte Elastase inhibition was determined. The procedure, abridged: as §2

For data set [6], the target named is T2, Neutrophil elastase (Homo sapiens).

pKi: −log10 of the molar value.

Consider `CSc1nc2sc(C)c(C)c2c(=O)o1`, for which the kOH- in data set [1] amounted to 1.65 M⁻¹ s⁻¹. The pKi at Neutrophil elastase [2] and on Neutrophil elastase [3] was 7.46 each time. For the same compound, the “Log kOH-” value in data set [4] is listed as 0.22.
Take `Cc1sc2nc(NC(C)C)oc(=O)c2c1C`: the kon (10e3* M-1 s-1) in data set [5] came to 1.13. The koff in data set [6] is 0.85. Besides, in data set [1], the kOH- was 0.073 M⁻¹ s⁻¹. The pKi on Neutrophil elastase [2] and at Neutrophil elastase [3] was 7.12 in each case. The same compound yielded a Log kOH- in data set [4] of -1.14.
In turn, `Cc1sc2nc(N3CCOCC3)oc(=O)c2c1C` displayed a kon (10e3* M-1 s-1) in data set [5] of less than 0.6. Also, in data set [1], the kOH- came to 0.085 M⁻¹ s⁻¹. This compound also yielded a Log kOH- in data set [4] of -1.07.
For `CCSc1nc2sc(C)c(C)c2c(=O)o1`, the kOH- in data set [1] worked out at 1.27 M⁻¹ s⁻¹. The pKi at Neutrophil elastase [2] and at Neutrophil elastase [3] was 8.56 in each case. Further, the “Log kOH-” value in data set [4] was found to be 0.1.
`CC(C)Nc1nc2sc3c(c2c(=O)o1)CCCC3`: the kOH- in data set [1] is 0.323 M⁻¹ s⁻¹. Besides, the pKi on Neutrophil elastase [2] and at Neutrophil elastase [3] was 6.84 in each case. Also, the Log kOH- in data set [4] was -0.49.
Regarding `CCOc1nc2sc3c(c2c(=O)o1)CCCC3`, the kOH- in data set [1] turned out to be 2.77 M⁻¹ s⁻¹. The pKi at Neutrophil elastase [2] and at Neutrophil elastase [3] was 8.87 throughout. Also, the “Log kOH-” value in data set [4] is given as 0.44.
The compound `Cc1sc2nc(OCC(C)C)oc(=O)c2c1C` gave a kOH- in data set [1] of 2.55 M⁻¹ s⁻¹. The pKi on Neutrophil elastase [2] is 6.87; at Neutrophil elastase [3] it was 6.88. Moreover, the “Log kOH-” value in data set [4] came to 0.41.
In turn, `CSc1nc2sc3c(c2c(=O)o1)CCCC3` displayed a kon (10e3* M-1 s-1) in data set [5] of 272. In data set [6], this compound came in with a koff of 15.6. This compound also yielded a kOH- in data set [1] of 1.63 M⁻¹ s⁻¹. For the same compound, the pKi on Neutrophil elastase [2] and at Neutrophil elastase [3] was 8.24 in each case. Also, the “Log kOH-” value in data set [4] is reported as 0.21.
Compound `COC(=O)CSc1nc2sc(C)c(C)c2c(=O)o1` showed a kon (10e3* M-1 s-1) in data set [5] of 0.685. Further, the koff in data set [6] stood at 1.63. The kOH- in data set [1] stood at 1.03 M⁻¹ s⁻¹. The pKi at Neutrophil elastase [2] and at Neutrophil elastase [3] was 6.62 throughout. Also, in data set [4], the “Log kOH-” value is 0.01.
Turning to `CCCOc1nc2sc(C)c(C)c2c(=O)o1`, in data set [1], the kOH- was found to be 2.48 M⁻¹ s⁻¹. Moreover, the pKi on Neutrophil elastase [2] and on Neutrophil elastase [3] was 8.40 throughout. Further, the “Log kOH-” value in data set [4] is on record as 0.39.
With `CCN(CC)c1nc2sc3c(c2c(=O)o1)CCCC3`, the kOH- in data set [1] worked out at 0.025 M⁻¹ s⁻¹. Also, the pKi on Neutrophil elastase [2] and on Neutrophil elastase [3] was 7.79 throughout. The same compound returned a Log kOH- in data set [4] of -1.59.
For the compound `CCOc1nc2scc(C(C)C)c2c(=O)o1`, in data set [1], the kOH- worked out at 2.98 M⁻¹ s⁻¹. For the same compound, the pKi on Neutrophil elastase [2] and on Neutrophil elastase [3] was 8.25 throughout. Moreover, in data set [4], the “Log kOH-” value is listed as 0.47.
Turning to `CN(c1nc2sc3c(c2c(=O)o1)CCCC3)C1CCCCC1`, the kon (10e3* M-1 s-1) in data set [5] was less than 0.6.
Compound `CCSc1nc2sc3c(c2c(=O)o1)CCCC3` returned a kOH- in data set [1] of 0.59 M⁻¹ s⁻¹. Also, the pKi on Neutrophil elastase [2] and on Neutrophil elastase [3] was 8.24 each time. The Log kOH- in data set [4] is -0.22.
`COC(=O)CSc1nc2sc3c(c2c(=O)o1)CCCC3`: the kOH- in data set [1] came to 0.92 M⁻¹ s⁻¹. Besides, the pKi at Neutrophil elastase [2] and on Neutrophil elastase [3] was 7.75 each time. Further, the Log kOH- in data set [4] is -0.04.
`CCN(CC)c1nc2sc(C)c(C)c2c(=O)o1` came in with a kon (10e3* M-1 s-1) in data set [5] of less than 0.6. In addition, the kOH- in data set [1] was found to be 0.023 M⁻¹ s⁻¹. This compound also showed a Log kOH- in data set [4] of -1.63.
For `O=c1oc(N2CCOCC2)nc2sc3c(c12)CCCC3`, in that order: less than 0.8, 0.083 M⁻¹ s⁻¹ and -1.08.
On to `CCOc1nc2sc(C)c(C)c2c(=O)o1`, for which the kOH- in data set [1] stood at 2.82 M⁻¹ s⁻¹. Moreover, the pKi on Neutrophil elastase [2] and on Neutrophil elastase [3] was 7.97 in each case. Moreover, the “Log kOH-” value in data set [4] was found to be 0.45.
The compound `Cc1sc2nc(SCc3ccccc3)oc(=O)c2c1C` displayed a kOH- in data set [1] of 0.69 M⁻¹ s⁻¹. Besides, the pKi at Neutrophil elastase [2] and at Neutrophil elastase [3] was 7.00 throughout. In data set [4], this compound showed a Log kOH- of -0.16.
For the compound `CC(C)COc1nc2sc3c(c2c(=O)o1)CCCC3`, the kOH- in data set [1] was 1.83 M⁻¹ s⁻¹. The pKi on Neutrophil elastase [2] and at Neutrophil elastase [3] was 7.29 in each case. Besides, the “Log kOH-” value in data set [4] turned out to be 0.26.
Compound `Cc1sc2nc(N(C)C3CCCCC3)oc(=O)c2c1C` gave a Kon (10e3* M-1 s-1) in data set [5] of less than 0.8. Besides, the kOH- in data set [1] turned out to be 0.077 M⁻¹ s⁻¹. Moreover, the Log kOH- in data set [4] was -1.11.
For the compound `CC(C)Nc1nc2sccc2c(=O)o1`, the kOH- in data set [1] was 0.332 M⁻¹ s⁻¹. The pKi at Neutrophil elastase [2] and at Neutrophil elastase [3] was 7.38 in each case. This compound displayed a Log kOH- in data set [4] of -0.48.
For the compound `O=c1oc(SCc2ccccc2)nc2sc3c(c12)CCCC3`, the kOH- in data set [1] was 0.355 M⁻¹ s⁻¹. In addition, the pKi on Neutrophil elastase [2] and at Neutrophil elastase [3] was 6.54 throughout. Also, the Log kOH- in data set [4] was -0.45.
For `CCCOc1nc2sc3c(c2c(=O)o1)CCCC3`, in data set [1], the kOH- is 2.75 M⁻¹ s⁻¹. For the same compound, the pKi on Neutrophil elastase [2] and on Neutrophil elastase [3] was 8.84 throughout. Also, the “Log kOH-” value in data set [4] is 0.44.
